Screening data deposited in PubChem BioAssay by Broad Institute.
INS-1E GSIS act = GLuc luminescence reporter in INS-1E cells, primary screen for activators of glucose-dependent secretion of insulin; INS-1E GLuc reporter insulin secretion, 2-3 h; activation, % at 16.6 µM; 370,000 tested, 0.61% active; AID 743287, 2014;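 active means lowest replicate activation of at least 40%, so every replicate reaches that level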;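 further: 0% = median of neutral control wells and 100% = median of IBMX positive control wells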
E-selectin induc = E-selectin induction in HUVECs, primary screen, imaging, HUVEC, immunofluorescence imaging, single point | 260,000 tested, 0.37% active | AID 686992, 2013 | P16581 | normalized: neutral wells 0, TNF-alpha wells 100 | activation, % at 7.58 µM;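 active means mean E-selectin-positive cell signal at least 10% of the positive control, reached in at least 60% of replicates, without over 20% cell loss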
Target sequence (P16581 whole entry, looked up): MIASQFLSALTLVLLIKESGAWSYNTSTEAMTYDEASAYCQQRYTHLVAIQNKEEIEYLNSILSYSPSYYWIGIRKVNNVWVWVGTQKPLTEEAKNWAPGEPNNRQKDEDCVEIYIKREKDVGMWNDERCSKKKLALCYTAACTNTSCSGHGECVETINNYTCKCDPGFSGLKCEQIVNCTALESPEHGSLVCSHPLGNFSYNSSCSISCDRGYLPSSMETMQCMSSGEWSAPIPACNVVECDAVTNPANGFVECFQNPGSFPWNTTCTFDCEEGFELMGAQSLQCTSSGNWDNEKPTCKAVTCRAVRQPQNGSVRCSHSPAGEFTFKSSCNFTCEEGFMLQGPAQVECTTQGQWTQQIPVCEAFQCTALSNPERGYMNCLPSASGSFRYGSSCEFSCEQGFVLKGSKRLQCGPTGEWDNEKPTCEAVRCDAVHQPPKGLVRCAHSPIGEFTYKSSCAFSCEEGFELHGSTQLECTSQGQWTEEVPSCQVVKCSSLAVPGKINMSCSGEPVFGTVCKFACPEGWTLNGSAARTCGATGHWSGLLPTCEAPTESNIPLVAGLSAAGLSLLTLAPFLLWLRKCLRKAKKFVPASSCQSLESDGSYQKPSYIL
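material = human umbilical vein endothelial cells (HUVEC), E-selectin induction | quantity = 3,000 cells/well | medium = EGM-2 growth medium on 0.1% gelatin-coated wells | technique = immunofluorescence imaging | read-out basis = % PE-positive cells | control set = TNF-alpha positive control, DMSO neutral control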
DENV2 CPE rescue = inhibitors of DENV2 cytopathic effect, primary screen, cell-based, plate reader, single concentration | CPE inhibition, % at 9.99 µM | 350,000 tested, 1.7% active | AID 651640, 2012 | DENV2-infected cells, cytopathic effect rescue; in the data active means CPE inhibition above about 20%, passing the limit was not always enough; tested in BHK-21 cells;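 further: 0% = median of neutral control wells and 100% = median of positive control wells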
F508del corr = F508del CFTR correction, initial screen, CFBE line, single point | CFBE cells, YFP halide quenching; stimulated with forskolin plus potentiator P3; % fluorescence drop versus neutral controls | activity (quench increase), % at 7.58 µM | 350,000 tested, 0.36% active | AID 720511, 2013;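 active means mean added fluorescence quench of at least 8% versus neutral control, with both replicates also reaching 8%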;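 further: cells transiently co-express mutant CFTR-F508del with the halide-sensitive YFP; corrector assay measuring rescue of mutant channel to the surface after 24 h compound exposure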
miR-122 sensor = miR-122 Renilla sensor signal increase in Huh7, primary screen, miR-122 inhibitor project, cell-based, single point, plate reader | Huh7 miR-122 Renilla luciferase sensor, 48 h; neutral wells = 0, positive control = 100 | activation (reporter increase), % at 12.5 µM | 340,000 tested, 0.3% active;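 active means mean replicate activation score at least 90 and every replicate individually at or above 90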;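 further: higher luciferase means less miR-122 activity so hits act as miR-122 inhibitors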
ERAP1 inh = human ERAP1 aminopeptidase inhibitors, primary screen, biochemical, single point, plate reader. Endoplasmic reticulum aminopeptidase 1 (Homo sapiens), Q9NZ08. recombinant ERAP1, Leu-AMC fluorescence, 60 min. inhibition, % at 10.7 µM. 340,000 tested, 0.15% active;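 active means mean replicate inhibition of at least 30%, or all replicates individually reaching that 30% level; inactive means mean below 30% and not every replicate reaching it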;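 further: 0% = neutral control wells and 100% = L-leucinethiol positive control wells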
The depositor's hits bear a star; ? = inconclusive; nt = no result shown; ! = not active in a repeat; [ ] = remark or other dose. Sampled rows, rich in hits. Any-hit rate of the full collection: about 2.6%.

SMILES	INS-1E GSIS act	E-selectin induc	DENV2 CPE rescue	F508del corr	miR-122 sensor	ERAP1 inh
C[C@H](O)C#Cc1ccc2c(c1)O[C@H](CN(C)CC1CCCCC1)[C@H](C)CN([C@H](C)CO)S2(=O)=O	1	0	0	2	-1[16.7 µM]	-3
CN(CC(=O)Nc1ccc(Cl)c(Cl)c1)C1CCCCC1	2	75*	9	0	nt	0
Cc1cc(NC(=O)COC(=O)CCS(=O)(=O)c2cc(Cl)ccc2Cl)no1	41*	nt	7	1	9	-4
CCCNC(=O)c1cc2c(c(-c3cccc(-c4ccccc4F)c3)n1)[C@H](CCO)N(C(=O)CC1CC1)C2	-41	0	82*	-2	nt	0
C[C@@H]1CN([C@@H](C)CO)C(=O)Cc2cc(NC(=O)Nc3ccc(F)cc3)ccc2O[C@@H]1CN(C)S(=O)(=O)c1cn(C)cn1	9	73*	nt	-2	1[16.7 µM]	nt
O=C(O)CCC(=O)Nc1ccc(-c2nc3ccc(C(=O)c4ccccc4)cc3[nH]2)cc1	19	1	2	-1	1	1
O=C(CCN1CCCCC1)NCC[C@@H]1CC[C@H](NS(=O)(=O)c2cccc(Cl)c2)[C@@H](CO)O1	-2	0	nt	-4	nt	nt
COc1ccccc1-c1nnc(SCC(=O)N2CCC(C)CC2)o1	nt	nt	nt	nt	6	nt
COc1ccc(S(=O)(=O)N(C)c2ccc(C(=O)NCC3CCCO3)cc2)cc1OC (stereo unspecified)	48*	1	-2	-3	-4	-3
Cc1cc(C(=O)Nc2cccc3c2O[C@@H](CN(C)Cc2ccc(C(F)(F)F)cc2)[C@H](C)CN([C@H](C)CO)C3=O)n(C)n1	-10	19	-10	-1	127*[16.7 µM]	3
O=C(Cn1[nH]c(=O)c2ccccc2c1=O)OCC(=O)c1ccc(F)cc1	53*	0	?	1	nt	0
CCSc1nnc2ccc(-c3cccs3)nn12	43*	1	2	-3	7	2
CN(C)CC(=O)N[C@@H]1CC[C@H](CCNC(=O)C2CCCC2)O[C@H]1CO	8	-1	-11	-3	9[16.7 µM]	-2
O=C(NN=C(c1ccccc1)c1ccccc1)C(CCl)C1CCCCC1 (stereo unspecified)	-7	0	-2	-2	-2	4
Cc1noc(C)c1S(=O)(=O)Nc1ccc2c(c1)C(=O)N([C@H](C)CO)C[C@H](C)[C@@H](CN(C)Cc1ccc(C(=O)O)cc1)OCCCC[C@H](C)O2	3	0	-3	1	4[16.7 µM]	-5
CC(C)NC(=O)Nc1ccc2c(c1)CC(=O)N([C@@H](C)CO)C[C@@H](C)[C@@H](CN(C)C(=O)Nc1ccccc1)O2	16	0	2	-2	5[16.7 µM]	1
CCOc1cc(NC(=O)c2ccco2)c(OCC)cc1NC(=O)c1cc(OC)c(OC)c(OC)c1	45*	nt	nt	nt	-21	nt
C[C@H]1CN([C@@H](C)CO)C(=O)c2cc(-c3ccccc3F)cnc2O[C@H]1CN(C)C(=O)C1CCC1	-1	2	12	-2	-3[16.7 µM]	3
CCOc1ccc(C2C(C(=O)c3ccco3)=C(O)C(=O)N2Cc2cccnc2)cc1 (stereo unspecified)	nt	2	nt	nt	-8	nt
O=C(c1ccc(F)cc1)N1CCCCN2[C@@H](CO)[C@H](c3ccc(C#CC4(O)CCCC4)cc3)[C@@H]2C1	5	0	5	1	-7[16.7 µM]	0
CC=Cc1ccc2n(c1=O)C[C@H]1[C@H](CO)[C@@H](C(=O)NCC(F)(F)F)[C@@H]2N1C(=O)C1CC1 (mixture of isomers)	3	0	59*	1	1[16.7 µM]	-1
C[C@H](CO)N1C[C@H](C)[C@@H](CN(C)C(=O)Nc2ccccc2)Oc2c(NC(=O)c3ccncc3)cccc2C1=O	18	0	42*!	0	7[16.7 µM]	-2
N#C[C@@H]1[C@@H](c2ccc(C#Cc3ccccc3F)cc2)[C@@H](CO)N1C(=O)C1CCC1	-1	0	51*	-7	nt	-1
CCCNC(=O)N1CCC2(CC1)CN(C(C)=O)[C@@H](CO)c1[nH]c3cc(OC)ccc3c12	9	nt	nt	nt	nt	nt
C[C@@H]1CN([C@@H](C)CO)C(=O)Cc2cc(NS(=O)(=O)c3cccs3)ccc2O[C@H]1CN(C)Cc1ccc(C(F)(F)F)cc1	-19	-5	-5	2	-13[16.7 µM]	-1
